Test results: article PMC2597579 (Neuroscience letters, 2008)
Like-named read-outs stand apart in the source and are kept apart here.

Legend:
[1] = test system: GABAA receptor; settings: cited from earlier work
[2] = molecular target: T1, α1β2γ2s GABAA receptor (rat subunits expressed in Xenopus laevis oocytes) (Rattus norvegicus, UniProt P18508+P62813+P63138); assay type: cell-based
[3] = molecular target: T1, α1β2γ2s GABAA receptor (rat subunits expressed in Xenopus laevis oocytes); assay type: cell-based; remark: listed apart in the source
Outline: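 Rat α1, β2, γ2S cRNAs injected 1:1:1 into defolliculated stage IV–V Xenopus laevis oocytes, kept 2–3 days at 18°C. Two-electrode voltage clamp at −60 mV, room temperature, Ca-free frog Ringer's pH 7.5. […] Percent change from control peak; t-test.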

[4] = test system: GABAA receptors; settings: ref Wan et al. [39], cited from earlier work
[5] = test system: α4β3γ1 GABAA receptor; settings: insulin, α4β3γ1 isoform; ref [40]; cited from earlier work

T1 sequence (P62813 28-455): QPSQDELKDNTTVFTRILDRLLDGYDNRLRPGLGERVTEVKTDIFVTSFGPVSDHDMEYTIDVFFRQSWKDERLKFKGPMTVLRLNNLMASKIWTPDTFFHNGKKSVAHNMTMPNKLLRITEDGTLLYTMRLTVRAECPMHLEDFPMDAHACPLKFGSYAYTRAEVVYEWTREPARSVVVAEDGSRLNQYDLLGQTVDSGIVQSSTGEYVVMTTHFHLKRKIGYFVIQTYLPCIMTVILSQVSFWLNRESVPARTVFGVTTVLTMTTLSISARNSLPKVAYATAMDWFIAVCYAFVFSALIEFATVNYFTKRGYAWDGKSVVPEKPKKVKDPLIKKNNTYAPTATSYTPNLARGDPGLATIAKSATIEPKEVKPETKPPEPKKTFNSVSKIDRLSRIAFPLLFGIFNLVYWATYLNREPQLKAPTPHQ
T1 sequence (P63138 26-474): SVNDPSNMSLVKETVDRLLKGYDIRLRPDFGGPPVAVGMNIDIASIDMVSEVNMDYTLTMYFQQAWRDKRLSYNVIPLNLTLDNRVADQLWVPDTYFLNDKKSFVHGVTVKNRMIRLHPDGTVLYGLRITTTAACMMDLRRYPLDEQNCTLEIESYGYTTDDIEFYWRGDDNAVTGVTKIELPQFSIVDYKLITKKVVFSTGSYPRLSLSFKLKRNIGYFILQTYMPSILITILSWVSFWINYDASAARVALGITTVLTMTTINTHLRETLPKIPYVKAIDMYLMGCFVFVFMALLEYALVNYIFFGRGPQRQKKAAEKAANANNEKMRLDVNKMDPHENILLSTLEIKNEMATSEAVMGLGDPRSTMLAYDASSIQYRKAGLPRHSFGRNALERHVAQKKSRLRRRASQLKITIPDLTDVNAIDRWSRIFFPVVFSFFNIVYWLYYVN
T1 sequence (P18508 39-466): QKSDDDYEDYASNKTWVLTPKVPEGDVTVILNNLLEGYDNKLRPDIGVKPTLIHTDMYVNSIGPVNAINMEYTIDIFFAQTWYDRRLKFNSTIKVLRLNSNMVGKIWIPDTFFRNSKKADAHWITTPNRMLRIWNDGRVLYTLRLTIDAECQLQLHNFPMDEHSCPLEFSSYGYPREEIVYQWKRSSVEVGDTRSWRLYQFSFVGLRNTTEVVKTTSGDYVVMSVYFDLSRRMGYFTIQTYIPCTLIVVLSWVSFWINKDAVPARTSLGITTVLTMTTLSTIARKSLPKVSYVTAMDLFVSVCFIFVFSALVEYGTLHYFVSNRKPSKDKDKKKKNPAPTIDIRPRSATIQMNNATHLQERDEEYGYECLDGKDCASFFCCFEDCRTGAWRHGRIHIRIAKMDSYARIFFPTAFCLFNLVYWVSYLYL

Compound: CN1CCc2cc3c(cc2[C@H]1[C@@H]1OC(=O)c2c1ccc1c2OCO1)OCO3 [bicuculline]
- type of GABAA antagonism ([1]; rightward shift in GABA EC50, no significant effect on maximal current, ref [2]): typical competitive inhibitor

Compound: COc1c(O[C@@H]2O[C@H](CO)[C@@H](O)[C@H](O)[C@H]2O)cc2c(c1OC)-c1ccc(SC)c(=O)cc1[C@@H](NC(C)=O)CC2 [thiocolchicoside]
- type of GABAA antagonism ([1]; similar effects and shifts in GABA dose response curves, ref [11]): competitive inhibitors of the GABAA receptor

Compound: NCCCC(=O)O [GABA, γ-aminobutyric acid, reference compound]
- approximate EC30 of GABA ([2]; concentration used for insulin dose response): ~1000 nM

Compound: insulin: pancreatic peptide hormone; bovine form (cat I-5500) from Sigma, dissolved in 0.1% acetic acid
- effect of insulin on GABA induced current ([3]; 1 nM insulin + 1 µM GABA): inhibits currents elicited by 1 µM GABA
- reversibility of the inhibitory effect of insulin ([3]; 1 nM insulin, then 1 µM GABA only): reversible
- saturating insulin concentration ([3]; 100 nM insulin): at or near saturating
- effect of insulin on GABA induced current ([3]; 100 nM insulin + 1 µM GABA): inhibits currents elicited by 1 µM GABA
- effect of insulin on GABA induced current ([3]; 100 nM insulin + 100 µM GABA): no significant effect
- percent change in GABA induced current ([3]; 100 nM insulin co-applied with 100 µM GABA (near saturating), not significant): −0.33 ± 2.0%
- inhibition of GABA induced current ([3]; insulin co-applied with low (EC30–50) concentrations of GABA): about 38%
- affinity of insulin for the GABA receptor ([3]; stated in discussion, from insulin dose response): nanomolar affinity for the GABA receptor
- maximal current with insulin, % of maximal ([2]; 100 nM insulin, GABA dose response 0.1 µM to 1 mM): 99 ± 13%
- incubation time required for potentiating effect ([4]; 500 nM insulin): at least 10 minutes
- insulin concentration required for potentiating effect ([4]; incubation at least 10 minutes): 500 nM
- type of inhibition [5]: mixed type inhibition

Compound: c1ccc2c(c1)Cc1ccccc1-n1c-2nnc1N1CCNCC1 [pitrazepin]
- type of GABAA antagonism ([1]; similar effects and shifts in GABA dose response curves, ref [14]): competitive inhibitors of the GABAA receptor
